Assay results of several laboratories.
Lines come from different studies, so protocols differ.
Matrix: plasma
Route: oral

CCc1nc2c(C)cc(N3CCN(CC(=O)N4CC(O)C4)CC3)cn2c1N(C)c1nc(-c2ccc(F)cc2)c(C#N)s1 — AUC(0-inf) (human; 300 mg; fed, healthy volunteers): 16400 ng·h/mL
CC(C)n1cc(C#N)c2cc(-n3cc(C(=O)O)cn3)ccc21 — AUC(0-inf) (human; 25 mg; single dose, fasted, healthy volunteers): 5190 ng·h/mL
Cn1cc(-c2ccc(S(=O)(=O)[C@@H]3C[C@@H](C(=O)NC4(C#N)CC4)N(C(=O)C4(C(F)(F)F)CC4)C3)c(C(F)(F)F)c2)cn1 — AUC(0-inf) (human; 30 mg; single dose, fasted, healthy volunteers): 3240 ng·h/mL
CO[C@H]1CC[C@H](N2C(=O)CNc3ncc(-c4ccc(C(C)(C)O)nc4)nc32)CC1 — AUC(0-inf) (human; 45 mg; patients): 1690 ng·h/mL
CC(C)(O)c1ccccc1-c1ccc2[nH]c(/C=C/c3ccc(C(F)(F)F)cc3)nc2c1 — AUC(0-inf) (male human; 10 mg; single dose, fasted): 2110 ng·h/mL
CC(C)(Sc1ccncc1-c1ccc(C#N)c2ccccc12)C(=O)O — AUC(0-inf) (male human; 20 mg; single dose, fasted, healthy volunteers): 540 ng·h/mL
C[C@@]1(c2cc(NC(=O)c3ccc(C#N)cn3)ccc2F)C=CSC(N)=N1 — AUC(0-inf) (human; 150 mg; single dose): 14500 ng·h/mL
COc1ccc([C@@H]2CN(C(=O)[C@@H](O)CO)C[C@@]2(C)[C@@H](C)O)cc1OC1CN(c2ccc(C)cn2)C1 — AUC(0-inf) (human; 1.5 mg; single dose, healthy volunteers): 524 ng·h/mL
